m-calpain inh: calpain II (pig) inhibition; purified calpain II, fluorogenic peptide substrate, 30 min; inhibition, % at 16 µM; actives 0.37% (n = 220,000); AID 1236;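 active = inhibition above about 50%, limit read from the data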
WT yeast gro inh: growth inhibition of WT yeast, mitochondrial fusion screen. mitochondrial fusion phenotypic screen, WT strain. inhibition, % at 10 µM. actives 2.1% (n = 190,000); in the data active = inhibition above about 58%; tested in S. cerevisiae
Lmaj promast: inhibitors of Leishmania major promastigote growth. Leishmania major promastigotes, resazurin fluorescence viability. inhibition, % at 10 µM. actives 9% (n = 200,000); in the data active = inhibition above about 50%;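 note: promastigotes grown with compound for 44 hours at 28 °C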
Rad51 HR inh: blocks human Rad51 in homologous recombination. Q06609. hRad51 DNA strand exchange, fluorescence dequenching. inhibition, % at 10 µM. actives 0.085% (n = 200,000). AID 1385;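 active = inhibition above 40% at the single screening dose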
Target sequence (Q06609 whole entry, looked up): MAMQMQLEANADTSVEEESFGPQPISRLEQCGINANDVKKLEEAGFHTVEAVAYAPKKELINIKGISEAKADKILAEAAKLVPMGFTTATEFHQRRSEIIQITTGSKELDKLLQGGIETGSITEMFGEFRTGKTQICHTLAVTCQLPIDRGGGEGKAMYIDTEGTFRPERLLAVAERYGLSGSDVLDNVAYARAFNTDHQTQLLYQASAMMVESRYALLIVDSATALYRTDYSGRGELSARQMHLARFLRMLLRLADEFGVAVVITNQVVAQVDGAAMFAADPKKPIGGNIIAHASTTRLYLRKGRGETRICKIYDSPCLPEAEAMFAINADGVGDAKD
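Test system – preformed human Rad51 ssDNA filaments · Reagent – Donor/quencher-labelled 47-bp dsDNA substrate · Incubation – 37 °C 15-min filament assembly, 30-min compound preincubation, 15-min exchange · Signal – FRET fluorescence dequenching, excitation 485 nm, emission 520 nm · Read-out – percent inhibition from fluorescence, normalised to plate control and blank means · Benchmarks – plate control and blank wells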
PMI activator: activators of human phosphomannose isomerase. P34949. activation factor at 20 µM. AID 1214. purified human PMI, coupled resazurin fluorescence, 20 min; active compounds read high; 1 = vehicle control, 0 substrate-free wells. actives 0.005% (n = 190,000);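 active = activation factor of 2 or more at 20 µM, relative to plate controls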
PMI act hi M6P: increases human PMI activity with near-saturating mannose 6-phosphate. P34949. coupled PMI enzyme assay, resazurin fluorescence, 20 min; active compounds read high; 1 = untreated enzyme, 0 = substrate-free blank. activation factor at 20 µM. actives 0.34% (n = 190,000);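 active = activation factor of 2 or more at 20 µM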
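Material: human phosphomannose isomerase with PGI, G6PDH, diaphorase coupling enzymes / Reagent: Man-6-P substrate 1.0 mM / Dosing: single compound dose of 20 µM, 1% DMSO final / Incubation: enzyme reaction with compound 20 min at room temperature / Signal: resorufin fluorescence (Ex 544/Em 590 nm) from resazurin via diaphorase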
L major 1uM: blocks Leishmania major promastigote growth at 1 uM, repeat screen; actives 13% (n = 1,100); L. major promastigote growth, resazurin fluorescence, 48 h; shares compounds with Lmaj promast; inhibition, % at 1 µM;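 active = inhibition above about 50% in both repeat tests, limit read from the data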
Hits are given with their value; n = inactive; x = no result given. A selection: hits, their analogues and other compounds. The true share with any hit is near 9.8%.

SMILES | m-calpain inh | WT yeast gro inh | Lmaj promast | Rad51 HR inh | PMI activator | PMI act hi M6P | L major 1uM
O=C1C(=O)c2c(C(=O)c3ccccc3)coc2-c2ccccc21 | n | n | 100 | n | n | n | 61
O=C1C(Cl)=C(N2CCCCC2)C(=O)C(Cl)=C1c1cnc(N2CCCCC2)s1 | n | n | 58.5 | n | n | n | n
Cc1ccc(-c2cc[n+](Cc3ccccc3)cc2)cc1 | n | n | 92 | n | n | n | n
COc1ccc(N2C(=O)C3C(C2=O)C(C(=O)c2ccc(Cl)cc2)N2CCCC32)cc1 (stereo not drawn) | n | x | x | n | x | x | x
COc1ccc(NC(=O)c2cccc(N3C(=O)NC4CC3(C)Oc3ccccc34)c2)cc1 (stereo not drawn) | n | n | 100 | n | n | n | n
Cc1ccc(S(=O)(=O)N2CCC(=O)N(C(COCc3ccc(C(F)(F)F)cc3)Cc3ccccc3)CC2)cc1 (stereo not drawn) | n | n | 73 | n | n | n | n
O=c1[nH]c(=O)n(Cc2ccco2)c2c1C(C(F)(F)F)(C(F)(F)F)N=C(CCC1CCCCC1)N2 | n | n | n | n | n | n | x
O=C(Nc1ccc(CN2CCOCC2)cc1)c1cccs1 | n | n | 96 | n | n | n | n
N#CCc1cnc2ccccc2n1 | n | x | x | n | x | x | x
CCCCN(C)CCCNC(=O)/C=C1\Sc2ccccc2NC1=O | n | n | n | n | n | n | x
CO/N=C(/CNC(=O)c1ccc(Cl)cc1Cl)c1ccc(Cl)cc1 | n | n | n | x | n | n | x
CCC(=O)Nc1nnc(SCC(=O)NCCc2ccc(OC)c(OC)c2)s1 | n | n | n | n | n | n | x
CCN(CC)CC(=O)Nc1ccc2c(c1)N(C(=O)CN(CC)CC)c1ccccc1CC2 | n | n | 99 | n | n | n | n
CCS(=O)(=O)Nc1ccc(C2=NN(C(=O)c3ccco3)C(c3cccc(F)c3)C2)cc1 (stereo not drawn) | n | n | n | n | n | n | x
CC1(C)CC(=O)c2cnc(NC(=O)CSC(=S)N3CCCCC3)nc2C1 | n | x | x | n | x | x | x
CC(=O)c1ccccc1NS(=O)(=O)c1c(C)nn(-c2ccccc2)c1C | n | n | 96 | n | n | n | n
Cc1ccc2ncnc(Oc3ncccc3NC(=O)C(C)(C)C)c2c1 | n | x | x | n | x | x | x
S=c1[nH]c(-c2ccccc2)cs1 | n | n | 77 | n | n | 2.1 | n
CC(NC(=O)CSc1nc2sc3c(c2c(=O)n1-c1ccccc1)CCCC3)c1ccccc1 (stereo not drawn) | n | n | 69 | n | n | n | n
CCN(Cc1ccccc1)C(c1cccc(C#N)c1)c1nnnn1C(C)(C)C (stereo not drawn) | n | n | n | n | n | n | x
O=C(CSc1ncnc2scc(-c3ccccc3)c12)Nc1ccc(C(=O)O)cc1 | n | x | x | n | x | x | x
COc1ccc(N2CCN(C(=O)C3CCCN(S(=O)(=O)c4c(C)noc4C)C3)CC2)cc1 (stereo not drawn) | n | x | x | n | x | x | x
CCOc1ccc(N(CC)S(=O)(=O)c2ccc3c(c2)oc(=O)n3C)cc1 | n | n | 57 | n | n | n | n
O=C(O)/C=C/C(=O)NCc1csc2ccccc12 | n | x | x | n | x | x | x
O=C(Oc1ccccc1O)c1cccc2ccccc12 | n | n | n | n | n | n | x
SMILES | m-calpain inh | WT yeast gro inh | Lmaj promast | Rad51 HR inh | PMI activator | PMI act hi M6P | L major 1uM
CN(c1ccc(O)cc1)c1nc(-c2ccccc2)cs1 | n | n | 89 | n | n | n | n
CCc1cc2c(nc1CC)CCN(CC/C(C)=N/O[C@@H](C)c1cc(-c3c(C)cc(C)cc3C)no1)C2 | n | n | 91.8 | x | n | n | n
CN(C)c1cc[n+](Cc2c(Cl)cccc2Cl)cc1 | n | n | 84 | n | n | n | n
CC(c1ccccc1C(O)(c1ccccc1)c1ccccc1)N(C)C (stereo not drawn) | n | n | 99 | x | n | n | n
Cc1ccc(N(CC(=O)NC(C)(C)C)C(=O)CS(=O)CC(=O)Nc2ccc(F)cc2)cc1 (stereo not drawn) | n | n | n | n | n | n | x
C=CCC1(O)C(=O)N2C(=C1C(=O)OCC)c1ccc3ccccc3c1CC2(C)C (stereo not drawn) | n | n | 53.4 | x | n | n | n
CCc1ccc(NC(=O)c2noc(C(C)C)c2[N+](=O)[O-])cc1 | n | n | n | x | n | n | x
CCN(Cc1ccccc1)C(=O)c1ccc(Cl)cc1[N+](=O)[O-] | n | n | n | x | n | n | x
O=C(O)/C=C/c1cccc(OCc2ccccc2)c1 | n | n | n | n | n | n | x
CCOC(=O)c1cc(-c2ccc(N)cc2)sc1N | n | n | 60 | n | n | n | n
COc1ccc(NC(=O)c2cccnc2N2CCOCC2)cc1 | n | n | n | n | n | n | x
Cc1ccc(-n2c(O)cnc2Nc2nc(C)cc(C)n2)cc1 | n | n | n | x | n | n | x
CSc1nsc(/C=C/Nc2ccc(O)cc2C)c1C#N | n | n | n | n | n | n | x
CC1CCc2c(sc3nc(CSc4ncn[nH]4)[nH]c(=O)c23)C1 (stereo not drawn) | n | n | n | n | n | n | x
CCN(CC)C(=S)SC1=CCS(=O)(=O)C1 | n | n | n | n | n | n | x
CN1C2C=C(N(CCc3ccccc3)C(=O)c3ccc(Cl)cc3)CC1CC2 (stereo not drawn) | n | n | n | n | n | n | x
Fc1ccccc1Sc1ccccc1CNC1=NCCN1 | n | 80 | 99 | x | n | n | n
Cn1c(CN2CCCC2)nc2cc(NS(=O)(=O)c3ccc(Cl)cc3)ccc21 | n | x | 99 | n | n | n | n
CCOc1ccc(C(=O)Nc2c3c(nn2-c2cccc(Cl)c2)CS(=O)C3)cc1 (stereo not drawn) | n | n | 100 | n | n | n | n
Cc1cc(C(F)(F)F)n2nc(-c3cnn(C)c3C(F)(F)F)c(Br)c2n1 | n | n | n | n | n | n | x
FC(F)(F)c1cccc(NC(=S)N2CCCCCC2)c1 | n | n | n | n | n | n | x
CC1=CC(C)C2(CO)COC(c3cccnc3)C1C2C (stereo not drawn) | n | n | 80 | n | n | n | n
Cc1ccc(-n2cccc2C(=S)N=P(N(C)C)(N(C)C)N(C)C)cc1 | n | 65 | 57 | n | n | n | n
CCN(CC)C(=O)N1CCc2ccccc2C1CN1C(=O)c2ccccc2C1=O (stereo not drawn) | x | x | n | n | x | x | x
COC(=O)c1ccc(Sc2nnnn2-c2ccccc2)c([N+](=O)[O-])c1 | n | n | 99 | n | n | n | n
CC1CC(NC(=O)CC#N)CC(C)(C)C1 (stereo not drawn) | n | x | x | n | x | x | x
CN1CCN(S(=O)(=O)c2cccc([N+](=O)[O-])c2)CC1 | x | x | n | n | x | x | x

Screening results from PubChem BioAssay.
